The chains are these.
B1: Osa-1-4 twister ribozyme (parent)
chain: CCGCCUAACACUGCCAAUGCCGGUCCCAAGCCCGGAUAAAAGUGGAGGGGGCGG

Here are results for 49 variants from the RNAGym collection of RNA variant scans (doi:10.1002/anie.201605470).

This data set covers variants of B1. Kind of data set: self-cleavage, relative activity (ratio to wild type); higher = more cleavage; co-transcriptional. The procedure, abridged: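 For each read, cleavage status was taken from whether upstream sequence was present. The reads came from an Oryza sativa twister ribozyme of 54 nucleotides, whose DNA template was synthesised with 97 % wild-type base and 1 % of each other base at the 48 positions downstream of the cleavage site. The template was transcribed in vitro at 37 °C for 2 h with co-transcriptional self-cleavage, and the RNA was reverse-transcribed using a template-switching oligonucleotide, PCR-amplified and deep-sequenced. Relative activity is the fraction cleaved normalised to wild type.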
As for CCGCCUAACACUGCCAAUGCCGGUCCCAGGCCCGGAUAAAAGUGGAGCGGGCGG [A29G G48C], the self-cleavage came to 0.04.

As to CCGCCUAACACUGCCAAUGCCGGUCCCAUGCCCGGAUAAUAGUGGAGGGGGCGG [A29U A40U], the self-cleavage was determined as 0.06.

Take CCGCCUAACACUGCCAAUGCCGGUCCCAUGCCCGGAUAACAGUGGAGGGGGCGG [A29U A40C]: the self-cleavage stood at 0.03.

Turning to CCGCCUAACACUGCCAAUGCCGGUCCCAUGCCCGGAUAAGAGUGGAGGGGGCGG [A29U A40G], the self-cleavage amounted to 0.08.

Regarding CCGCCUUACACUGCCAAUGCCGGUCCCAUGCCCGGAUAAAAGUGGAGGGGGCGG [A29U A7U], the self-cleavage stood at 0.05.

CCGCCUGACACUGCCAAUGCCGGUCCCAUGCCCGGAUAAAAGUGGAGGGGGCGG [A29U A7G]: the self-cleavage came out at 0.06.

As for CCGCCUCACACUGCCAAUGCCGGUCCCAUGCCCGGAUAAAAGUGGAGGGGGCGG [A29U A7C], the self-cleavage came to 0.02.

Take CCGCCUAACACUGCCAAUGCCGGUACCAUGCCCGGAUAAAAGUGGAGGGGGCGG [A29U C25A]: the self-cleavage came out at 0.03.

For CCGCCUAACACUGCCAAUGCCGGUGCCAUGCCCGGAUAAAAGUGGAGGGGGCGG [A29U C25G], the self-cleavage amounted to 0.05.

In the case of CCGCCUAACACUGCCAAUGCCGGUUCCAUGCCCGGAUAAAAGUGGAGGGGGCGG [A29U C25U], the self-cleavage was 0.1.

For the variant CCGCCUAACACAGCCAAUGCCGGUCCCAGGCCCGGAUAAAAGUGGAGGGGGCGG [A29G U12A], the self-cleavage stood at 0.1.

CCGCCUAACACCGCCAAUGCCGGUCCCAGGCCCGGAUAAAAGUGGAGGGGGCGG [A29G U12C]: the self-cleavage stood at 0.08.

For the variant CCGCCUAACACGGCCAAUGCCGGUCCCAGGCCCGGAUAAAAGUGGAGGGGGCGG [A29G U12G], the self-cleavage is 0.04.

On to CCGCCUAACACUGCCAAUGCCGGUCCCAGGCCCGGAUAAAAGUGCAGGGGGCGG [A29G G45C], for which the self-cleavage came to 0.03.

For CCGCCUAACACUGCCAAUGCCGGUCCCAGGCCCGGAUAAAAGUGAAGGGGGCGG [A29G G45A], the self-cleavage was 0.05.

On to CCGCCUAACACUGCCAAUGCCGGUCCCAGGCCCGGAUAAAAGUGUAGGGGGCGG [A29G G45U], for which the self-cleavage came to 0.04.

As for CCGCCUAACACUGCCAAUGCCGGUCCCAGGCCCGGAGAAAAGUGGAGGGGGCGG [A29G U37G], the self-cleavage worked out at 0.44.

Consider CCGCCUAACACUGCCAAUGCCGGUCCCAGGCCCGGAAAAAAGUGGAGGGGGCGG [A29G U37A], for which the self-cleavage came out at 0.32.

For the variant CCGCCUAACACUGCCAAUGCCGGUCCCAGGCCCGGACAAAAGUGGAGGGGGCGG [A29G U37C], the self-cleavage worked out at 0.28.

For the variant CCGCCUAACACUGCCAAUGCGGGUCCCAUGCCCGGAUAAAAGUGGAGGGGGCGG [A29U C21G], the self-cleavage stood at 0.04.

Regarding CCGCCUAACACUGCCAAUGCUGGUCCCAUGCCCGGAUAAAAGUGGAGGGGGCGG [A29U C21U], the self-cleavage stood at 0.15.

Take CCGCCUAACACUGCCAAUGCAGGUCCCAUGCCCGGAUAAAAGUGGAGGGGGCGG [A29U C21A]: the self-cleavage amounted to 0.05.

As for CCGCCUAACACUGCCAAUGCCGGUCCCAUGCCCGGAUAUAAGUGGAGGGGGCGG [A29U A39U], the self-cleavage came out at 0.07.

On to CCGCCUAACACUGCCAAUGCCGGUCCCAUGCCCGGAUAGAAGUGGAGGGGGCGG [A29U A39G], for which the self-cleavage was 0.07.

Regarding CCGCCUAACACUGCCAAUGCCGGUCCCAUGCCCGGAUACAAGUGGAGGGGGCGG [A29U A39C], the self-cleavage worked out at 0.05.

As to CCGCCUAACACUGCCAAUGCCGGUCGCAUGCCCGGAUAAAAGUGGAGGGGGCGG [A29U C26G], the self-cleavage came to 0.05.

As for CCGCCUAACACUGCCAAUGCCGGUCUCAUGCCCGGAUAAAAGUGGAGGGGGCGG [A29U C26U], the self-cleavage is 0.07.

Consider CCGCCUAACACUGCCAAUGCCGGUCACAUGCCCGGAUAAAAGUGGAGGGGGCGG [A29U C26A], for which the self-cleavage worked out at 0.03.

Regarding CCGCCUAACACUGCCAAUGCCGGUCCCAGGCCCGGAUAAAAGGGGAGGGGGCGG [A29G U43G], the self-cleavage was found to be 0.06.

In the case of CCGCCUAACACUGCCAAUGCCGGUCCCAGGCCCGGAUAAAAGCGGAGGGGGCGG [A29G U43C], the self-cleavage stood at 0.08.

For the variant CCGCCUAACACUGCCAAUGCCGGUCCCAGGCCCGGAUAAAAGAGGAGGGGGCGG [A29G U43A], the self-cleavage was found to be 0.07.

On to CCGCCUAACACUGCCAAUGACGGUCCCAUGCCCGGAUAAAAGUGGAGGGGGCGG [A29U C20A], for which the self-cleavage worked out at 0.12.

For the variant CCGCCUAACACUGCCAAUGUCGGUCCCAUGCCCGGAUAAAAGUGGAGGGGGCGG [A29U C20U], the self-cleavage is 0.21.

In the case of CCGCCUAACACUGCCAAUGGCGGUCCCAUGCCCGGAUAAAAGUGGAGGGGGCGG [A29U C20G], the self-cleavage came out at 0.03.

Consider CCGCCUAACACUGCCAAUGCCGGUCCCAGGCCCGGAUAAAAGUGGAGGAGGCGG [A29G G49A], for which the self-cleavage was 0.05.

As for CCGCCUAACACUGCCAAUGCCGGUCCCAGGCCCGGAUAAAAGUGGAGGCGGCGG [A29G G49C], the self-cleavage was found to be 0.04.

Turning to CCGCCUAACACUGCCAAUGCCGGUCCCAGGCCCGGAUAAAAGUGGAGGUGGCGG [A29G G49U], the self-cleavage came to 0.04.

In the case of CCGCCUAACACUGCCAAUGCCGGUCCCAGGCCCGGAUAAAAGUGGACGGGGCGG [A29G G47C], the self-cleavage came out at 0.03.

Consider CCGCCUAACACUGCCAAUGCCGGUCCCAGGCCCGGAUAAAAGUGGAUGGGGCGG [A29G G47U], for which the self-cleavage came to 0.03.

For the variant CCGCCUAACACUGCCAAUGCCGGUCCCAGGCCCGGAUAAAAGUGGAAGGGGCGG [A29G G47A], the self-cleavage was found to be 0.05.

In the case of CCGCCUAACACUGCCAAUGCCGGUCCCAUGCCCGGAUAAAGGUGGAGGGGGCGG [A29U A41G], the self-cleavage worked out at 0.06.

As for CCGCCUAACACUGCCAAUGCCGGUCCCAUGCCCGGAUAAAUGUGGAGGGGGCGG [A29U A41U], the self-cleavage came to 0.2.

As for CCGCCUAACACUGCCAAUGCCGGUCCCAUGCCCGGAUAAACGUGGAGGGGGCGG [A29U A41C], the self-cleavage turned out to be 0.13.

With CCGCCUAGCACUGCCAAUGCCGGUCCCAUGCCCGGAUAAAAGUGGAGGGGGCGG [A29U A8G], the self-cleavage is 0.11.

Regarding CCGCCUAUCACUGCCAAUGCCGGUCCCAUGCCCGGAUAAAAGUGGAGGGGGCGG [A29U A8U], the self-cleavage was 0.05.

Consider CCGCCUACCACUGCCAAUGCCGGUCCCAUGCCCGGAUAAAAGUGGAGGGGGCGG [A29U A8C], for which the self-cleavage came to 0.04.

For CCGCCUAACACUGCCAAUGCCGGUCCCAUGCCCGGAUAAAAGUGGUGGGGGCGG [A29U A46U], the self-cleavage was 0.04.

On to CCGCCUAACACUGCCAAUGCCGGUCCCAUGCCCGGAUAAAAGUGGGGGGGGCGG [A29U A46G], for which the self-cleavage was 0.04.

As for CCGCCUAACACUGCCAAUGCCGGUCCCAUGCCCGGAUAAAAGUGGCGGGGGCGG [A29U A46C], the self-cleavage was 0.02.
